The values that follow come from ChEMBL document CHEMBL4373698, “Biosynthesis of Nonimmunosuppressive FK506 Analogues with Antifungal Activity” (J Nat Prod, 2019).

Converted amounts (≈) assume the structure as drawn. The source made the active and inactive calls. The rule behind the calls is not given here.

Experiment [1] is described as follows: Immunosuppressive activity against […] mouse CD4-positive T cells assessed as inhibition of CD3/CD28-induced cell proliferation. The procedure, abridged: (§1)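 Spleen cells from 6–8-week B6J mice, red cells lysed; CD4+ T cells labelled with CellTrace Violet at isolation. Stimulated with anti-CD3/CD28 beads with compound for 72 h; stained for CD4 and CD44 plus near-IR live/dead dye; proliferation read by flow cytometry; IC50 from curves.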

Experiment [2] concerns Aspergillus fumigatus. Description: Antifungal activity against Aspergillus fumigatus Af293. The format is functional, organism-based. The method, boiled down: (§2)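 Af293 conidia at 10^5/mL in RPMI (8.4 g/L RPMI1640, 34.5 g/L MOPS, 20 g/L dextrose, pH 7) per EUCAST broth microdilution; 2-fold serial dilutions from 10 μg/mL; 35 °C, 48 h; OD600 read. % growth versus no-inhibitor wells after medium-only background subtraction; IC50 derived from growth curves.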

Experiment [3] concerns Cryptococcus neoformans. Description: Antifungal activity against Cryptococcus neoformans H99. Conditions: var grubii H99. In kind it is functional, organism-based. The method, boiled down:
(§3)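 H99 grown in YPD at 30 °C for 20 h, then seeded at OD600 0.01 in RPMI-MOPS-dextrose pH 7 (EUCAST microdilution). Analogues added as 2-fold dilutions from 10 μg/mL; 37 °C, 48 h; OD600 read. Growth expressed relative to no-inhibitor wells after background subtraction; IC50 calculated.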

Experiment [4] concerns Candida albicans. The experiment is described as follows: Antifungal activity against Candida albicans SC5314. In kind it is functional, organism-based. The method, boiled down: (§4)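 SC5314 grown in YPD at 30 °C for 16 h, washed twice and resuspended in PBS. Seeded at 1.25 × 10^5 cells per well in 100% FBS with 2-fold dilutions from 10 μg/mL; 37 °C, 24 h. XTT (500 μg/mL in PBS, menadione final 10 μM) added, 2 h at 37 °C in the dark; OD490 read; IC50.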

Experiment [5] has as its system Cryptococcus neoformans. Description: Synergistic antifungal activity against Cryptococcus neoformans H99 assessed as FIC index in presence of fluconazole after 48 hrs by checker board assay. In kind it is functional, var grubii H99. The method, boiled down:
(§5)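 Checkerboard with fluconazole: H99 grown overnight in YPD at 30 °C, seeded at OD600 0.01 in RPMI 1640 per EUCAST. Test agent 2-fold serially diluted. FIC index calculated per strain; ≤0.5 synergy, >0.5–1.0 additive, >1.0–2.0 no interaction, >2.0 antagonism.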

Experiment [6] relates to Cryptococcus neoformans. The experiment is described as follows: Antifungal activity against Cryptococcus neoformans H99 after 48 hrs by EUCAST-based microdilution assay. Conditions: var grubii H99 . In kind it is functional, organism-based. The method, boiled down: as §3
A general note: In broth dilution the organism is exposed to a series of concentrations in liquid medium.

Experiment [7] has as its system Aspergillus fumigatus. The experiment is described as follows: Antifungal activity against Aspergillus fumigatus Af293 after 48 hrs by EUCAST-based microdilution assay. In kind it is functional, organism-based. To be noted: Af293, 48 h. The procedure, abridged:
as §2

In experiment [8] the test system is Candida albicans. Description: Antifungal activity against Candida albicans SC5314 after 24 hrs by XTT assay. The format is functional, organism-based. To be noted: SC5314, 24 h. The procedure, abridged: as §4
The nature of experiment [9]: Immunosuppressive activity against […] mouse CD4-positive T cell cells assessed as inhibition of CD3/CD28-induced cell proliferation after 72 hrs by FACS analysis. The method, boiled down:
as §1

Experiment [10] deals with Cryptococcus neoformans. The experiment is described as follows: Synergistic antifungal activity against Cryptococcus neoformans H99 assessed as FIC index in presence of fluconazole. The format is functional, var grubii H99. The method, boiled down:
as §5

The subject of experiment [11] is Cryptococcus neoformans. Description: Antifungal activity against Cryptococcus neoformans harboring frr1 deletion mutant at 30 ug/ml. The format is functional, organism-based.
Experiment [12] relates to Cryptococcus neoformans. Description: Synergistic antifungal activity against Cryptococcus neoformans H99 in presence of 1.25 ug/ml fluconazole after 48 hrs by checker board assay. In kind it is functional, organism-based. Conditions: var grubii H99 .
Experiment [13] concerns Cryptococcus neoformans. Description: Synergistic antifungal activity against Cryptococcus neoformans H99 in presence of 2.5 ug/ml fluconazole after 48 hrs by checker board assay. In kind it is functional, organism-based. To be noted: var grubii H99 .

By IC50 is commonly meant the concentration that gives 50% inhibition. Turning to `C=CC[C@@H]1/C=C(\C)C[C@H](C)C[C@H](OC)[C@H]2O[C@@](O)(CC(=O)N3CCCC[C@H]3C(=O)O[C@H](/C(C)=C/[C@@H]3CC[C@@H](O)[C@H](OC)C3)[C@H](C)[C@@H](O)CC1=O)[C@H](C)C[C@@H]2OC`, the IC50 amounted to 0.513 ng/mL (≈ 0.000649 µM) in experiment [1], 24.2 µg/mL (≈ 30.6 µM) in the experiment with Aspergillus fumigatus [2], 0.036 µg/mL (≈ 0.0456 µM) in the experiment on Cryptococcus neoformans [3] and 0.963 µg/mL (≈ 1.22 µM) with Candida albicans [4].
Take `CC[C@@H]1/C=C(\C)C[C@H](C)C[C@H](OC)[C@H]2O[C@@](O)(C(=O)C(=O)N3CCCC[C@H]3C(=O)O[C@H](/C(C)=C/[C@@H]3CC[C@@H](O)[C@H](OC)C3)[C@H](C)[C@@H](O)CC1=O)[C@H](C)C[C@@H]2OC` [ASCOMYCIN]: the “fractional inhibitory concentration index (FICI)” value in the experiment with Cryptococcus neoformans [5] was determined as 0.5.
With `C=CC[C@@H]1/C=C(\C)C[C@H](C)C[C@H](OC)[C@H]2O[C@@](O)(CC(=O)N3CCCC[C@H]3C(=O)O[C@H](/C(C)=C/[C@@H]3CC[C@@H](O)[C@H](O)C3)[C@H](C)[C@@H](O)CC1=O)[C@H](C)C[C@@H]2OC`, the IC50 in experiment [1] came to 15.1 ng/mL (≈ 0.0194 µM); in the experiment with Aspergillus fumigatus [2], 29.8 µg/mL (≈ 38.4 µM); in the experiment with Cryptococcus neoformans [3], 0.154 µg/mL (≈ 0.198 µM); in the experiment with Candida albicans [4] it was 2.8 µg/mL (≈ 3.6 µM).
Take `CCC[C@@H]1/C=C(\C)C[C@H](C)C[C@H](OC)[C@H]2O[C@@](O)(CC(=O)N3CCCC[C@H]3C(=O)O[C@H](/C(C)=C/[C@@H]3CC[C@@H](O)[C@H](O)C3)[C@H](C)[C@@H](O)CC1=O)[C@H](C)C[C@@H]2OC`: the IC50 was 8.85 µg/mL (≈ 11.4 µM) with Cryptococcus neoformans [6], greater than 50 µg/mL with Aspergillus fumigatus [7], 4.26 µg/mL (≈ 5.48 µM) with Candida albicans [8] and 0.0459 µg/mL (≈ 0.059 µM) in experiment [9].
Regarding `CC[C@@H]1/C=C(\C)C[C@H](C)C[C@H](OC)[C@H]2O[C@@](O)(C(=O)C(=O)N3CCCC[C@H]3C(=O)O[C@H](/C(C)=C/[C@@H]3CC[C@@H](O)[C@H](O)C3)[C@H](C)[C@@H](O)CC1=O)[C@H](C)C[C@@H]2OC`, the IC50 in the experiment with Cryptococcus neoformans [6] came out at 0.027 µg/mL (≈ 0.0347 µM); in the experiment with Aspergillus fumigatus [7], 12.2 µg/mL (≈ 15.7 µM); in the experiment on Candida albicans [8] it was 0.079 µg/mL (≈ 0.102 µM); in experiment [9], 0.00327 µg/mL (≈ 0.00421 µM).
For `CCC[C@@H]1/C=C(\C)C[C@H](C)C[C@H](OC)[C@H]2O[C@@](O)(CC(=O)N3CCCC[C@H]3C(=O)O[C@H](/C(C)=C/[C@@H]3CC[C@@H](O)[C@H](OC)C3)[C@H](C)[C@@H](O)CC1=O)[C@H](C)C[C@@H]2OC` the same measures were 0.151 µg/mL (≈ 0.191 µM), 14.1 µg/mL (≈ 17.8 µM), 0.817 µg/mL (≈ 1.03 µM) and 0.0255 µg/mL (≈ 0.0323 µM).
Turning to `C=CC[C@@H]1/C=C(\C)C[C@H](C)C[C@H](OC)[C@H]2O[C@@](O)(C(=O)C(=O)N3CCCC[C@H]3C(=O)O[C@H](/C(C)=C/[C@@H]3CC[C@@H](O)[C@H](O)C3)[C@H](C)[C@@H](O)CC1=O)[C@H](C)C[C@@H]2OC`, the IC50 in experiment [1] came out at 0.246 ng/mL (≈ 0.000311 µM); with Aspergillus fumigatus [2], 0.165 µg/mL (≈ 0.209 µM); in the experiment with Cryptococcus neoformans [3] it was 0.005 µg/mL (≈ 0.00633 µM); in the experiment on Candida albicans [4], 0.106 µg/mL (≈ 0.134 µM).
Consider `C=CC[C@@H]1/C=C(\C)C[C@H](C)C[C@H](OC)[C@H]2O[C@@](O)(C(=O)C(=O)N3CCCC[C@H]3C(=O)O[C@H](/C(C)=C/[C@@H]3CC[C@@H](O)[C@H](OC)C3)[C@H](C)[C@@H](O)CC1=O)[C@H](C)C[C@@H]2OC` [TACROLIMUS ANHYDROUS], for which the IC50 in [1] was found to be 0.027 ng/mL (≈ 3.36e-05 µM); in the experiment with Aspergillus fumigatus [2] it was 0.015 µg/mL (≈ 0.0187 µM); in the experiment on Cryptococcus neoformans [3], 0.001 µg/mL (≈ 0.00124 µM); in the experiment on Candida albicans [4] it was 0.005 µg/mL (≈ 0.00622 µM). Besides, the “fractional inhibitory concentration index (FICI)” value in the experiment on Cryptococcus neoformans [10] amounted to 0.38.
With `CO[C@H]1C[C@@H](C)C/C(C)=C/[C@@H](C)C(=O)C[C@H](O)[C@@H](C)[C@@H](/C(C)=C/[C@@H]2CC[C@@H](O)[C@H](OC)C2)OC(=O)[C@@H]2CCCCN2C(=O)C[C@]2(O)O[C@H]1[C@@H](OC)C[C@H]2C`, the IC50 with Cryptococcus neoformans [6] was determined as 2.47 µg/mL (≈ 3.23 µM); with Aspergillus fumigatus [7], 230 µg/mL (≈ 302 µM); in the experiment with Candida albicans [8], 6.07 µg/mL (≈ 7.95 µM); in experiment [9], 1.98 µg/mL (≈ 2.6 µM); in the experiment with Cryptococcus neoformans [12], 0.125 µg/mL. Moreover, the “fractional inhibitory concentration index (FICI)” value in the experiment with Cryptococcus neoformans [5] stood at 0.5. The result in the experiment with Cryptococcus neoformans [11] was inactive.
Regarding `CC[C@@H]1/C=C(\C)C[C@H](C)C[C@H](OC)[C@H]2O[C@@](O)(CC(=O)N3CCCC[C@H]3C(=O)O[C@H](/C(C)=C/[C@@H]3CC[C@@H](O)[C@H](OC)C3)[C@H](C)[C@@H](O)CC1=O)[C@H](C)C[C@@H]2OC`, the IC50 worked out at 0.355 µg/mL (≈ 0.456 µM) with Cryptococcus neoformans [6]; 7.82 µg/mL (≈ 10.1 µM) with Aspergillus fumigatus [7]; 0.662 µg/mL (≈ 0.851 µM) in the experiment with Candida albicans [8]; 0.025 µg/mL (≈ 0.0321 µM) in [9]; 0.031 µg/mL in the experiment with Cryptococcus neoformans [13]. Besides, the “fractional inhibitory concentration index (FICI)” value with Cryptococcus neoformans [5] was found to be 0.19. Further, the result in the experiment on Cryptococcus neoformans [11] was inactive.
As to `CO[C@H]1C[C@@H](C)C/C(C)=C/[C@@H](C)C(=O)C[C@H](O)[C@@H](C)[C@@H](/C(C)=C/[C@@H]2CC[C@@H](O)[C@H](O)C2)OC(=O)[C@@H]2CCCCN2C(=O)C[C@]2(O)O[C@H]1[C@@H](OC)C[C@H]2C`, the IC50 is 54.5 µg/mL (≈ 72.7 µM) with Cryptococcus neoformans [6], greater than 50 µg/mL in the experiment on Aspergillus fumigatus [7], 837 µg/mL (≈ 1120 µM) in the experiment on Candida albicans [8] and 3.38 µg/mL (≈ 4.5 µM) in [9].
For `CCC[C@@H]1/C=C(\C)C[C@H](C)C[C@H](OC)[C@H]2O[C@@](O)(C(=O)C(=O)N3CCCC[C@H]3C(=O)O[C@H](/C(C)=C/[C@@H]3CC[C@@H](O)[C@H](O)C3)[C@H](C)[C@@H](O)CC1=O)[C@H](C)C[C@@H]2OC` the same measures were 0.033 µg/mL (≈ 0.0417 µM), 0.415 µg/mL (≈ 0.524 µM), 0.059 µg/mL (≈ 0.0745 µM) and 0.00172 µg/mL (≈ 0.00218 µM).
Consider `CC[C@@H]1/C=C(\C)C[C@H](C)C[C@H](OC)[C@H]2O[C@@](O)(CC(=O)N3CCCC[C@H]3C(=O)O[C@H](/C(C)=C/[C@@H]3CC[C@@H](O)[C@H](O)C3)[C@H](C)[C@@H](O)CC1=O)[C@H](C)C[C@@H]2OC`, for which the IC50 with Cryptococcus neoformans [6] turned out to be 3.3 µg/mL (≈ 4.32 µM); with Aspergillus fumigatus [7], 307 µg/mL (≈ 402 µM); in the experiment on Candida albicans [8] it was 2.85 µg/mL (≈ 3.73 µM); in experiment [9] it was 0.258 µg/mL (≈ 0.338 µM); in the experiment with Cryptococcus neoformans [12], 0.0625 µg/mL. Also, in the experiment with Cryptococcus neoformans [5], the “fractional inhibitory concentration index (FICI)” value is 0.19. Further, the result with Cryptococcus neoformans [11] was inactive.
For `C=CC[C@@H]1/C=C(\C)C[C@H](C)C[C@H](OC)[C@H]2O[C@@](O)(CC(=O)N3CCC[C@H]3C(=O)O[C@H](/C(C)=C/[C@@H]3CC[C@@H](O)[C@H](O)C3)[C@H](C)[C@@H](O)CC1=O)[C@H](C)C[C@@H]2OC`, the IC50 is 221 µg/mL (≈ 290 µM) in the experiment on Cryptococcus neoformans [6], greater than 50 µg/mL with Aspergillus fumigatus [7], 3440 µg/mL (≈ 4520 µM) with Candida albicans [8] and 0.886 µg/mL (≈ 1.16 µM) in experiment [9].
